The source of these data is ChEMBL document CHEMBL3870359, “Design and Synthesis of Novel Meta-Linked Phenylglycine Macrocyclic FVIIa Inhibitors” (ACS Med Chem Lett, 2017).

Each structure is given as a SMILES string.

Series [1] in a line: Half life in rat liver microsomes. In kind it is ADME.
For series [2], the target named is T1, Coagulation factor VII/tissue factor (Homo sapiens, UniProt P08709). Kind of series: Inhibition of recombinant human factor-7a/TF using S2288 as substrate measured after 60 mins at 37 degC. In kind it is protein-complex assay. An outline of the steps: (§1)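 Ki determined against recombinant human TF/FVIIa enzyme, each value averaged from two experiments. The assay was first run at 25 °C and later moved to 37 °C to better approximate physiological conditions.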
T1 sequence (P08709 61-212 limits assumed): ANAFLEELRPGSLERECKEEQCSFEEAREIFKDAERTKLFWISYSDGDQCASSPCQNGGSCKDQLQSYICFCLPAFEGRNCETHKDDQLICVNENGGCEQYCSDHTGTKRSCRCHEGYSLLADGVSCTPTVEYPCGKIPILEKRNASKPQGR
T1 sequence (P08709 213-466 limits assumed): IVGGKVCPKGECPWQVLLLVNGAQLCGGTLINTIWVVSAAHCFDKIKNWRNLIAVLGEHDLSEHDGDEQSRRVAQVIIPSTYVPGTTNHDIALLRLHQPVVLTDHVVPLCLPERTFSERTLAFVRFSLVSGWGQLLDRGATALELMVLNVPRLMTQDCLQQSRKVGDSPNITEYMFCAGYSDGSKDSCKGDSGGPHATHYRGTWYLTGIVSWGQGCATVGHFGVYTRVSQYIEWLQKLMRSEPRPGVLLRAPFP
T1 sequence (P13726 33-295 partner limits assumed): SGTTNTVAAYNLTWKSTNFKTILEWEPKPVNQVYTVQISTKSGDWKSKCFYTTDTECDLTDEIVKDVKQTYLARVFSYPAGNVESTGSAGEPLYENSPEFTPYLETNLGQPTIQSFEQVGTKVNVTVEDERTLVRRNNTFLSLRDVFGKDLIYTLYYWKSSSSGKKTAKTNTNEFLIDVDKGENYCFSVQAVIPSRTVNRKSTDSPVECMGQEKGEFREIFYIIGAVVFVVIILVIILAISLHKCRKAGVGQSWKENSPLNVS

A short description of series [3]: Permeability of the compound at pH 7.4 by PAMPA. In kind it is ADME. Conditions: read-out: permeability. (PAMPA measures passive passage across an artificial lipid membrane.)
Series [4] can be described thus: Permeability of the compound at pH 5.5 by PAMPA. In kind it is ADME. Conditions: read-out: permeability.
The nature of series [5]: Half life in human liver microsomes. In kind it is ADME. (Liver microsomes are vesicles of endoplasmic reticulum, rich in cytochrome P450 enzymes.)
Series [6] can be described thus: Anticoagulant activity in factor 7 deficient human plasma assessed as concentration required for prolongation of prothrombin time. In kind it is functional. Summed up:
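Clotting (prothrombin time) assay in FVII-deficient human plasma. Read-out is the compound concentration that prolongs clotting time 2-fold (EC2X, μM).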

The target in series [7] is Vitamin K-dependent protein C (Homo sapiens, UniProt P04070). Nature of the series: Inhibition of activated protein C (unknown origin).
Sequence of Vitamin K-dependent protein C (P04070 43-197 limits assumed): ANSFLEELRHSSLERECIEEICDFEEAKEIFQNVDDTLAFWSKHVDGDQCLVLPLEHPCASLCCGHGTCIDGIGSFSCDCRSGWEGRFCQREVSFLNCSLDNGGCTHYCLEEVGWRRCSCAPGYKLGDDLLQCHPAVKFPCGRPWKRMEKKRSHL
Sequence of Vitamin K-dependent protein C (P04070 212-461 limits assumed): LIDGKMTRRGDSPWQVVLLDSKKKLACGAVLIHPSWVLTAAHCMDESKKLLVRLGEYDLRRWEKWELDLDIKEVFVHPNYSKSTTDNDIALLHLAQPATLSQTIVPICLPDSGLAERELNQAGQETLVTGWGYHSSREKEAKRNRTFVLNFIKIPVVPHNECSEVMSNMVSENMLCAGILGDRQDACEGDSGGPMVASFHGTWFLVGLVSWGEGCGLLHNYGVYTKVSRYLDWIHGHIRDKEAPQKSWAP
Another series addresses Kallikrein-1 (Homo sapiens, UniProt P06870). Nature of the series: Inhibition of tissue Kallikrein-1 (unknown origin).
The target in series [8] is T1, Coagulation factor VII/tissue factor. Nature of the series: Inhibition of recombinant human factor-7a/TF using S2288 as substrate measured after 60 mins at 25 degC. In kind it is protein-complex assay. Summed up:
as §1

Series [9] in a line: Oral bioavailability in rat. Conditions: in vivo. In kind it is ADME, organism-based.

Sequence of Kallikrein-1 (P06870 whole entry): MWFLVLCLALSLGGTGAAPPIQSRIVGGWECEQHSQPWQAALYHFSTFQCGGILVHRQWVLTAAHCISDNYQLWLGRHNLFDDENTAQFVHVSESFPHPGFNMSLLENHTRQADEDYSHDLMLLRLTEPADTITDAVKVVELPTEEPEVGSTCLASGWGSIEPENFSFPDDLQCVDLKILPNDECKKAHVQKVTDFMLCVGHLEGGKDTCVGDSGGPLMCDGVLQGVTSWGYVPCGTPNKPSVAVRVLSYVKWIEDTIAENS

The half-life is the time in which the quantity being followed falls by half. A high value points to slow decline. As usually defined, the Ki is a dissociation constant, usually derived from enzyme kinetics or from competition with a known ligand. For `COc1ccc2cc1CCC(=O)Nc1ccc(S(=O)(=O)C3CC3)c(c1)CN(C)C(=O)[C@@H]2Nc1ccc2c(N)ncc(F)c2c1`, the half-life was 16 min in series [1] and 14 min in [5]. For the same compound, the Ki in series [2] came out at 18 nM. In addition, the Papp came to 54 ×10⁻⁶ cm/s in series [3] and 35 ×10⁻⁶ cm/s in series [4]. Moreover, in series [6], the 2PT was determined as 11 µM.
`CN1Cc2cc(ccc2S(=O)(=O)C2CC2)NC(=O)CCc2cc(ccc2OCC(F)F)[C@@H](Nc2ccc3c(N)ncc(F)c3c2)C1=O`: the Ki in series [7] stood at 1200 nM; in series [2] it was 27 nM; at Kallikrein-1 it was 140 nM. Further, the half-life in series [1] is 64 min; in [5], 32 min. The Papp in series [4] was 8.8 ×10⁻⁶ cm/s. In series [6], the 2PT was determined as 15 µM.
As to `C[C@@H]1CC(=O)Nc2ccc(S(=O)(=O)C3CC3)c(c2)CN(C)C(=O)[C@H](Nc2ccc3c(N)ncc(F)c3c2)c2ccc(OCC(F)F)c1c2`, the Ki in series [7] is 39 nM; in series [2] it was 0.24 nM; at Kallikrein-1 it was 9.4 nM. Besides, the half-life stood at 39 min in series [1] and 31 min in series [5]. Also, the 2PT in series [6] is 3.5 µM.
For `CN1Cc2cc(ccc2S(=O)(=O)C2CC2)NC(=O)CCc2cccc(c2)[C@@H](Nc2ccc3c(N)nccc3c2)C1=O`, the Ki in series [2] was 58 nM; in series [8], less than 5 nM.
As to `COc1c(F)cc2cc1CCC(=O)Nc1ccc(S(=O)(=O)C3CC3)c(c1)CN(C)C(=O)[C@@H]2Nc1ccc2c(N)ncc(F)c2c1`, the half-life in series [1] was 8 min; in series [5] it was 14 min. In addition, the Ki in series [2] came to 410 nM. Besides, the 2PT in series [6] was determined as 41 µM.
Consider `CN1Cc2cc(ccc2S(=O)(=O)C2CC2)NC(=O)CCc2cc(ccc2F)[C@@H](Nc2ccc3c(N)ncc(F)c3c2)C1=O`, for which the Ki in series [2] is 210 nM. Moreover, the 2PT in [6] amounted to 26 µM.
With `CN1CCc2cccc(c2)[C@@H](Nc2ccc3c(N)nccc3c2)C(=O)N(C)Cc2cc(ccc2S(=O)(=O)C2CC2)NC1=O`, the Ki in series [2] worked out at 6.3 nM.
On to `CN1Cc2cc(ccc2S(=O)(=O)C2CC2)NC(=O)CCc2cc(ccc2OCC2CC2)[C@@H](Nc2ccc3c(N)ncc(F)c3c2)C1=O`, for which the half-life in [1] and in series [5] was 23 min each time. In addition, the Ki in [2] turned out to be 26 nM. Besides, the 2PT in series [6] stood at 29 µM.
`COc1cc2cc(c1)[C@@H](Nc1ccc3c(N)ncc(F)c3c1)C(=O)N(C)Cc1cc(ccc1S(=O)(=O)C1CC1)NC(=O)CC2`: the half-life worked out at 46 min in series [1] and 15 min in series [5]. Further, the Ki in series [2] stood at 290 nM. Also, the Papp in series [3] is 29 ×10⁻⁶ cm/s; in series [4], 1.5 ×10⁻⁶ cm/s. Moreover, in series [6], the 2PT amounted to 14 µM.
Take `CN1Cc2cc(ccc2S(=O)(=O)C2CC2)NC(=O)CCc2cc(ccc2C2CC2)[C@@H](Nc2ccc3c(N)ncc(F)c3c2)C1=O`: the figures for the half-life in series [1] and in series [5] were 5 min and 26 min, respectively. In addition, in series [2], the Ki was 77 nM. The 2PT in [6] stood at 26 µM.
What is called bioavailability is dose-corrected exposure relative to a reference, in per cent. Consider `CN1Cc2cc(ccc2S(=O)(=O)C2CC2)NC(=O)CCc2cccc(c2)[C@@H](Nc2ccc3c(N)ncc(F)c3c2)C1=O`, for which the half-life is 33 min in [1] and 13 min in [5]. The Ki in [2] stood at 260 nM. Also, the bioavailability in series [9] turned out to be 3.7%. Besides, the Papp in series [3] was determined as 12 ×10⁻⁶ cm/s; in [4], 6.7 ×10⁻⁶ cm/s. Besides, in series [6], the 2PT was 10 µM.
For `CN1Cc2cc(ccc2S(=O)(=O)C2CC2)NC(=O)NCCc2cccc(c2)[C@@H](Nc2ccc3c(N)ncc(F)c3c2)C1=O`, the Ki in [8] was 17 nM.
As for `CN1CCc2cccc(c2)[C@@H](Nc2ccc3c(N)ncc(F)c3c2)C(=O)N(C)Cc2cc(ccc2S(=O)(=O)C2CC2)NC1=O`, the half-life is 6 min in series [1] and 5 min in [5]. Moreover, the Ki in series [2] was 200 nM; in series [8], 14 nM. For the same compound, the F entry in series [9] (BLD = below limit of detection) was “Bld”. The Papp in series [3] was 22 ×10⁻⁶ cm/s.
For `CN1Cc2cc(ccc2S(=O)(=O)C2CC2)NC(=O)OCc2cccc(c2)[C@@H](Nc2ccc3c(N)nccc3c2)C1=O`, in series [8], the Ki worked out at 260 nM.
`COc1ccc2cc1[C@@H](C)CN(C)C(=O)Nc1ccc(S(=O)(=O)C3CC3)c(c1)CN(C)C(=O)[C@@H]2Nc1ccc2c(N)ncc(F)c2c1`: the half-life in series [1] and in [5] was 4 min in each case. Moreover, the Ki in series [2] was 3.8 nM; in [8], less than 5 nM.
Consider `C[C@H]1CC(=O)Nc2ccc(S(=O)(=O)C3CC3)c(c2)CN(C)C(=O)[C@H](Nc2ccc3c(N)ncc(F)c3c2)c2ccc(OCC(F)F)c1c2`, for which the values for the Ki (in [7]; in series [2]; at Kallikrein-1) were 5700 nM, 67 nM and 23 nM, respectively. Besides, the half-life in series [1] stood at 74 min; in series [5] it was 14 min. For the same compound, the 2PT in series [6] turned out to be 23 µM.
In the case of `CN1Cc2cc(ccc2S(=O)(=O)C2CC2)NC(=O)N(Cc2ccccc2)CCc2cccc(c2)[C@@H](Nc2ccc3c(N)ncc(F)c3c2)C1=O`, the Ki in [8] turned out to be 80 nM.
Take `CN1Cc2cc(ccc2S(=O)(=O)C2CC2)NC(=O)CCc2cc(ccc2O)[C@@H](Nc2ccc3c(N)ncc(F)c3c2)C1=O`: the Ki in [2] is 92 nM. For the same compound, in series [6], the 2PT was 14 µM.
Turning to `COc1ccc2cc1[C@H](C)CN(C)C(=O)Nc1ccc(S(=O)(=O)C3CC3)c(c1)CN(C)C(=O)C2Nc1ccc2c(N)nccc2c1` (mixture of isomers), the half-life in series [1] and in series [5] was 6 min each time. Moreover, in series [8], the inhibition constant (Ki) was found to be 47 nM.
Consider `CN1Cc2cc(ccc2S(=O)(=O)C2CC2)NC(=O)N(CC2CCC2)CCc2cccc(c2)C(Nc2ccc3c(N)ncc(F)c3c2)C1=O` (racemic), for which the Ki in series [8] amounted to 150 nM.
As to `CN1Cc2cc(ccc2S(=O)(=O)C2CC2)NC(=O)N(CC2CC2)CCc2cccc(c2)C(Nc2ccc3c(N)ncc(F)c3c2)C1=O` (racemic), the half-life in series [1] stood at 12 min; in [5], 5 min. For the same compound, the Ki in [8] came to 59 nM.
